Results taken from ChEMBL document CHEMBL1130128, “Antipsoriatic anthrones with modulated redox properties. 4. Synthesis and biological activity of novel 9,10-dihydro-1,8-dihydroxy-9-oxo-2-anthracenecarboxylic and -hydroxamic acids” (J Med Chem, 1997).
Blank lines part the entries; values can stand above or below the compound they belong to.

What was measured:
[1] = tested on: HaCaT; assay: Antiproliferative activity (AA) against HaCaT keratinocytes.; format: functional, cell-based; details: Homo sapiens
[2] = tested on: HaCaT; assay: Cytotoxicity of LDH release in HaCaT cells; format: functional, Homo sapiens; parameters: unit: mU
Procedure, shortened: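 HaCaT cells treated with 2 μM test compound; plasma membrane damage measured as lactate dehydrogenase activity released into culture medium, in mU; N = 3; compared with vehicle control.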

[3] = target: T1, Arachidonate 5-lipoxygenase (Bos taurus, UniProt Q9BEG3); assay: 5-LO inhibitory activity, measured by production of 5-hydroxyeicosatetraenoic acid (5-HETE) and leukotriene B4 (LTB4) in bovine polymorphonuclear leukocytes; format: functional, cell-based
T1 sequence (Q9BEG3 whole entry): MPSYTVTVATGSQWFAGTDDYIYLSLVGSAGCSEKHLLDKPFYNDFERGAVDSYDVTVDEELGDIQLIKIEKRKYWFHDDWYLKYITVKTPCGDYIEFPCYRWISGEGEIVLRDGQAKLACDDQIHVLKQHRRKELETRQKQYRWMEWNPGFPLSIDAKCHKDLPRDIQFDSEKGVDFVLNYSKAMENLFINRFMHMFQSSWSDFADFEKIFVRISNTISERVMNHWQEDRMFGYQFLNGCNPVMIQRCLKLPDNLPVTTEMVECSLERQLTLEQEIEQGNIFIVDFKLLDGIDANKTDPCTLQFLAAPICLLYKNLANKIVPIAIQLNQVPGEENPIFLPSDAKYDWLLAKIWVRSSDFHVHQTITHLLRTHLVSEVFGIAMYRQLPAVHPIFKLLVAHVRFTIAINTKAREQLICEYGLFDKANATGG

[4] = Antioxidant activity, measuring Deoxyribose degradation (DD) as a measure of hydroxyl radical formation.
Procedure, shortened: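 Deoxyribose assay: 2-deoxy-D-ribose incubated with 75 μM test compound; hydroxyl-radical generation read as malondialdehyde release, expressed as μmol MDA/mmol deoxyribose; compared with control.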

Compound: CN(O)C(=O)C(Cc1ccccc1)c1ccc2c(c1O)C(=O)c1c(O)cccc1C2 (stereo unspecified)
IC50 [1]: 900 nM | IC50 [3]: 5000 nM | DD [4]: 1.68 µmol/mmol

Compound: CCCCOc1ccc(CC(=O)NO)cc1 [BUFEXAMAC]
IC50 [1]: > 5000 nM | LDH [2]: 135 MU | IC50 [3]: 35000 nM

Compound: COC(=O)CCCCCc1ccc2c(c1O)C(=O)c1c(O)cccc1C2
IC50 [1]: 1600 nM | LDH [2]: 142 MU | IC50 [3]: > 30000 nM

Compound: COC(=O)CCc1ccc2c(c1O)C(=O)c1c(O)cccc1C2
IC50 [1]: 800 nM | IC50 [3]: > 30000 nM

Compound: CC(C(=O)N(C)O)c1ccc2c(c1O)C(=O)c1c(O)cccc1C2 (stereo unspecified)
IC50 [1]: 1500 nM | LDH [2]: 142 MU | IC50 [3]: 6000 nM | DD [4]: 1.57 µmol/mmol

Compound: O=C(CCCc1ccc2c(c1O)C(=O)c1c(O)cccc1C2)NO
IC50 [1]: 1500 nM | IC50 [3]: 3000 nM | DD [4]: 1.46 µmol/mmol

Compound: O=C(O)c1ccc(C(=O)c2ccc3c(c2O)C(=O)c2c(O)cccc2C3)cc1
IC50 [1]: > 5000 nM | IC50 [3]: 2000 nM | DD [4]: 1.34 µmol/mmol

Compound: O=C1c2c(O)cccc2Cc2cccc(O)c21 [ANTHRALIN]
IC50 [1]: 600 nM | LDH [2]: 294 MU | DD [4]: 2.89 µmol/mmol

Compound: CN(O)C(=O)c1ccc(C(=O)c2ccc3c(c2O)C(=O)c2c(O)cccc2C3)cc1
IC50 [1]: 1800 nM | IC50 [3]: 4000 nM | DD [4]: 0.92 µmol/mmol

Compound: O=C(O)CCc1ccc2c(c1O)C(=O)c1c(O)cccc1C2
IC50 [1]: > 5000 nM | IC50 [3]: 19000 nM | DD [4]: 2.67 µmol/mmol

Compound: CC(C)C(C(=O)O)c1ccc2c(c1O)C(=O)c1c(O)cccc1C2 (stereo unspecified)
IC50 [1]: > 5000 nM | LDH [2]: 128 MU | DD [4]: 3.58 µmol/mmol

Compound: COC(=O)C(CCc1ccccc1)c1ccc2c(c1O)C(=O)c1c(O)cccc1C2 (stereo unspecified)
IC50 [1]: 1300 nM | LDH [2]: 142 MU | IC50 [3]: > 30000 nM | DD [4]: 0.28 µmol/mmol

Compound: COC(=O)C(c1ccc2c(c1O)C(=O)c1c(O)cccc1C2)C(C)C (stereo unspecified)
IC50 [1]: 1500 nM | IC50 [3]: > 30000 nM | DD [4]: 0.54 µmol/mmol

Compound: CC(C(=O)NO)c1ccc2c(c1O)C(=O)c1c(O)cccc1C2 (stereo unspecified)
IC50 [1]: 2000 nM | DD [4]: 1.3 µmol/mmol

Compound: COC(=O)CCCCc1ccc2c(c1O)C(=O)c1c(O)cccc1C2
IC50 [1]: 1800 nM | LDH [2]: 146 MU | IC50 [3]: > 30000 nM | DD [4]: 0.62 µmol/mmol

Compound: COC(=O)c1ccc(C(=O)c2ccc3c(c2O)C(=O)c2c(O)cccc2C3)cc1
IC50 [1]: 1800 nM | IC50 [3]: > 30000 nM

Compound: COC(=O)C(Cc1ccccc1)c1ccc2c(c1O)C(=O)c1c(O)cccc1C2 (stereo unspecified)
IC50 [1]: 1800 nM | IC50 [3]: > 30000 nM | DD [4]: < 0.15 µmol/mmol

Compound: O=C(O)Cc1ccc2c(c1O)C(=O)c1c(O)cccc1C2
IC50 [1]: > 5000 nM | IC50 [3]: 22000 nM | DD [4]: 3.74 µmol/mmol

Compound: COC(=O)CCCc1ccc2c(c1O)C(=O)c1c(O)cccc1C2
IC50 [1]: 1100 nM | IC50 [3]: > 30000 nM | DD [4]: 0.33 µmol/mmol

Compound: CC(C(=O)O)c1ccc2c(c1O)C(=O)c1c(O)cccc1C2 (stereo unspecified)
IC50 [1]: > 5000 nM | IC50 [3]: 17000 nM

Compound: O=C(O)c1ccc(Cc2ccc3c(c2O)C(=O)c2c(O)cccc2C3)cc1
DD [4]: < 0.15 µmol/mmol

Compound: O=C(O)CCCCc1ccc2c(c1O)C(=O)c1c(O)cccc1C2
IC50 [1]: > 5000 nM | IC50 [3]: 13000 nM | DD [4]: 2.62 µmol/mmol

The next lines start with results.

IC50 [3]: 6000 nM | DD [4]: 1.66 µmol/mmol
Compound: CC(C)C(C(=O)NO)c1ccc2c(c1O)C(=O)c1c(O)cccc1C2 (stereo unspecified)
IC50 [1]: 1500 nM | LDH [2]: 192 MU

IC50 [3]: 5000 nM
Compound: O=C(NO)c1ccc(Cc2ccc3c(c2O)C(=O)c2c(O)cccc2C3)cc1
IC50 [1]: 1100 nM

DD [4]: 3.25 µmol/mmol
Compound: O=C1c2c(O)cccc2Cc2ccc(C(Cc3ccccc3)C(=O)O)c(O)c21 (stereo unspecified)
IC50 [1]: > 5000 nM

IC50 [3]: 2000 nM | DD [4]: 1.38 µmol/mmol
Compound: O=C(CCCCc1ccc2c(c1O)C(=O)c1c(O)cccc1C2)NO
IC50 [1]: 2000 nM | LDH [2]: 135 MU

IC50 [3]: > 30000 nM
Compound: COC(=O)C(C)c1ccc2c(c1O)C(=O)c1c(O)cccc1C2 (stereo unspecified)
IC50 [1]: 800 nM

IC50 [3]: 2000 nM | DD [4]: 2.47 µmol/mmol
Compound: O=C1c2c(O)cccc2Cc2ccc(C(CCc3ccccc3)C(=O)O)c(O)c21 (stereo unspecified)
IC50 [1]: > 5000 nM | LDH [2]: 142 MU

DD [4]: 1.36 µmol/mmol
Compound: CN(O)C(=O)CCCCc1ccc2c(c1O)C(=O)c1c(O)cccc1C2
LDH [2]: 124 MU

IC50 [3]: 4000 nM | DD [4]: 1.67 µmol/mmol
Compound: O=C(CCc1ccc2c(c1O)C(=O)c1c(O)cccc1C2)NO
IC50 [1]: 1300 nM

DD [4]: 1.5 µmol/mmol
Compound: CN(O)C(=O)CCCc1ccc2c(c1O)C(=O)c1c(O)cccc1C2
LDH [2]: 181 MU

IC50 [3]: 5000 nM | DD [4]: 0.86 µmol/mmol
Compound: CC(C)C(C(=O)N(C)O)c1ccc2c(c1O)C(=O)c1c(O)cccc1C2 (stereo unspecified)
IC50 [1]: 1500 nM | LDH [2]: 135 MU

IC50 [3]: > 30000 nM
Compound: COC(=O)Cc1ccc2c(c1O)C(=O)c1c(O)cccc1C2
IC50 [1]: 500 nM

IC50 [3]: 1000 nM | DD [4]: 1.67 µmol/mmol
Compound: CN(O)C(=O)Cc1ccc2c(c1O)C(=O)c1c(O)cccc1C2
IC50 [1]: 800 nM | LDH [2]: 150 MU

IC50 [3]: > 30000 nM | DD [4]: < 0.15 µmol/mmol
Compound: COC(=O)c1ccc(Cc2ccc3c(c2O)C(=O)c2c(O)cccc2C3)cc1

IC50 [3]: 400 nM
Compound: CN(O)C(=O)CCCCCc1ccc2c(c1O)C(=O)c1c(O)cccc1C2
IC50 [1]: 700 nM

IC50 [3]: 18000 nM | DD [4]: 2.61 µmol/mmol
Compound: O=C(O)CCCc1ccc2c(c1O)C(=O)c1c(O)cccc1C2
IC50 [1]: > 5000 nM

IC50 [3]: 4000 nM | DD [4]: 1.04 µmol/mmol
Compound: O=C1c2c(O)cccc2Cc2ccc(C(Cc3ccccc3)C(=O)NO)c(O)c21 (stereo unspecified)
IC50 [1]: 1500 nM

IC50 [3]: 6000 nM | DD [4]: 1.89 µmol/mmol
Compound: O=C(Cc1ccc2c(c1O)C(=O)c1c(O)cccc1C2)NO
IC50 [1]: 1800 nM

IC50 [3]: 10000 nM | DD [4]: 2.29 µmol/mmol
Compound: O=C(O)CCCCCc1ccc2c(c1O)C(=O)c1c(O)cccc1C2
IC50 [1]: > 5000 nM

DD [4]: 0.92 µmol/mmol
Compound: CN(O)C(=O)CCc1ccc2c(c1O)C(=O)c1c(O)cccc1C2
LDH [2]: 135 MU
